Values joined by “and” are separate entries in the source; they are usually repeats but may differ in a detail not shown here. Equal entries are not always repeated.
Experiments:
Type in all cases: in vivo
[1] = tested on: CF‐1 mice, 6 Hz psychomotor seizure; assay: Mouse 6 Hz seizure test; conditions: 1 mg/kg i.p., 0.25 h pretreatment
[2] = tested on: Genetic Absence Epilepsy Rat from Strasbourg (GAERS); assay: GAERS model, spontaneous spike-and-wave discharges; conditions: 3 mg/kg oral; discharges increased progressively afterwards
Outline: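 Adult male GAERS rats (4–8 months) had frontal and parietal cortical EEG recorded while freely moving. […] SWDs were counted over a 20-min baseline (−25 to −5 min) and in 20-min epochs from 10 to 130 min post-dose. Analysis: mixed-model repeated-measures ANOVA with Dunnett vs vehicle; ED50 from a variable-slope curve fit of overall rate as % baseline.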

[3] = tested on: amygdala kindled Wistar rats; assay: Amygdala kindled rat seizure model; conditions: 16 mg/kg orally, 60 min prior to stimulation
Outline: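 Male Wistar rats had electrodes implanted under isoflurane with carprofen (5 mg/kg s.c.). Each treatment ran over 2 days with a 2-day washout. Day 1: oral vehicle (0.5% methylcellulose), then stimulation 60 or 120 min later. […] Seizures were scored on the Racine scale (0–5), and amygdala and cortical EEG afterdischarge duration was analysed off-line. Statistics: Wilcoxon test (severity) and paired t test (afterdischarge) vs baseline.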

CF‐1 mice = assay: Mouse fixed-speed rotarod test of minimal motor impairment; conditions: 1 mg/kg i.p.
Outline: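 Mice were tested on a fixed-speed rotarod at 6 rpm immediately before 6 Hz stimulation at 32 or 44 mA. A mouse falling off 3 times within 1 min was scored impaired. The experimenter was blinded to treatment.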

CN1C(=O)CN=C(c2ccccc2)c2cc(Cl)ccc21 [Diazepam]
Seizure protection 32 mA (mice protected/tested) ([1]; 32 mA): 10/10 | Seizure protection 44 mA (mice protected/tested) ([1]; 44 mA): 3 of 10 and 3/10 | Effect on SWDs in the first epoch (10–30 min) [2]: rapid and almost complete elimination of SWDs | Change in mean afterdischarge duration in the amygdala vs baseline [3]: −69% | Change in mean afterdischarge duration in the cortex vs baseline [3]: −75% | Change in mean seizure severity score (Racine scale) vs baseline [3]: −3.7 | Rotarod impairment (mice impaired/tested), 32 mA group (CF‐1 mice; immediately prior to 6 Hz 32 mA stimulation): 0/10 | Rotarod impairment (mice impaired/tested), 44 mA group (CF‐1 mice; immediately prior to 6 Hz 44 mA stimulation): 0/10

— PMC12169410 (Epilepsia, 2025)
